Test results from ChEMBL document CHEMBL1938331, “Discovery of novel and potent CRTH2 antagonists” (Bioorg Med Chem Lett, 2012).

Experiments:
[1] = target: T1, Prostaglandin D2 receptor 2 (Homo sapiens, UniProt Q9Y5Y4); experiment: Displacement of [3H]PGD2 from human CRTH2 receptor expressed in HEK293 cells after 2 hrs by scintillation counting; type: cell-based
T1 sequence (Q9Y5Y4 whole entry): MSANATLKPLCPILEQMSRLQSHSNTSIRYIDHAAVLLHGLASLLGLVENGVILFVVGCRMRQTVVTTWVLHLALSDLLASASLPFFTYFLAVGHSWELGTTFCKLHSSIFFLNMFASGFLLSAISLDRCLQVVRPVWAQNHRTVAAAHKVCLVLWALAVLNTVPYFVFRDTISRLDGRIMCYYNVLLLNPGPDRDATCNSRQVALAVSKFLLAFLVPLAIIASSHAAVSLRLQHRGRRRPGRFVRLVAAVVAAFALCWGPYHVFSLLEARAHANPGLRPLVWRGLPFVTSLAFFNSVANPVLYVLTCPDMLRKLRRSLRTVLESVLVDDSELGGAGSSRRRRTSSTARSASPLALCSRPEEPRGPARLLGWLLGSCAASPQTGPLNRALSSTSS
Procedure, shortened: (§1)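 Disrupted HEK293 cells stably transfected with human or guinea pig CRTH2 (10 µg protein/well human; 20 µg protein/well guinea pig) in 10 mM BES, 1 mM EDTA, 10 mM MnCl2, pH 7.0, incubated with [3H]PGD2 and rising compound levels 2 h at 4 °C; filtered, scintillation counted; nonspecific binding with 10 µM DK-PGD2; IC50 for 50% binding loss; mean of ≥2 experiments.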

[2] = target: T2, Chemoattractant receptor-homologous molecule expressed on Th2 cells (Cavia porcellus, UniProt Q56D28); experiment: Displacement of [3H]PGD2 from guinea pig CRTH2 receptor expressed in HEK293 cells after 2 hrs by scintillation counting; type: cell-based; procedure, shortened: as §1
T2 sequence (Q56D28 whole entry): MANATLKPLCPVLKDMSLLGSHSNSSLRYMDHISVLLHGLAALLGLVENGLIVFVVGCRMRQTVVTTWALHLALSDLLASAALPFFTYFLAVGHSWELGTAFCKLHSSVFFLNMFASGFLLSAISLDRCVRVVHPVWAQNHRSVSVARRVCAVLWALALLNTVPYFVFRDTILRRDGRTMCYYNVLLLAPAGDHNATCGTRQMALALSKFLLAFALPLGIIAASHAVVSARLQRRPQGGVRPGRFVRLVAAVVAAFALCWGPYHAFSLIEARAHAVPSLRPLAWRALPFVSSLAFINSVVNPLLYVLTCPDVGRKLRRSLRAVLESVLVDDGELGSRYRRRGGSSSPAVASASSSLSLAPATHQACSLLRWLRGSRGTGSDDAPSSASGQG

[3] = Cmax in Hartley guinea pig at 10 mg/kg, po; type: ADME, organism-based, Cavia porcellus; design: dose 10 mg/kg, route oral; conditions: in vivo
Procedure, shortened: (§2)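 Guinea pigs fasted overnight, given 10 mg/kg orally as a 10 mg/mL suspension in 0.5% methylcellulose in water; plasma Cmax and AUC determined.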

[4] = AUC in Hartley guinea pig at 10 mg/kg, po; type: ADME, organism-based, Cavia porcellus; design: dose 10 mg/kg, route oral; conditions: plasma; procedure, shortened: as §2
[5] = Clearance in guinea pig liver microsomes; type: ADME, Cavia porcellus, Microsome; conditions: read-out: CLH
[6] = target: T3, Prostaglandin D2 receptor (Homo sapiens, UniProt Q13258); experiment: Displacement of [3H]PGD2 from human DP1 receptor expressed in HEK293 cells after 2 hrs by scintillation counting; type: cell-based
T3 sequence (Q13258 whole entry): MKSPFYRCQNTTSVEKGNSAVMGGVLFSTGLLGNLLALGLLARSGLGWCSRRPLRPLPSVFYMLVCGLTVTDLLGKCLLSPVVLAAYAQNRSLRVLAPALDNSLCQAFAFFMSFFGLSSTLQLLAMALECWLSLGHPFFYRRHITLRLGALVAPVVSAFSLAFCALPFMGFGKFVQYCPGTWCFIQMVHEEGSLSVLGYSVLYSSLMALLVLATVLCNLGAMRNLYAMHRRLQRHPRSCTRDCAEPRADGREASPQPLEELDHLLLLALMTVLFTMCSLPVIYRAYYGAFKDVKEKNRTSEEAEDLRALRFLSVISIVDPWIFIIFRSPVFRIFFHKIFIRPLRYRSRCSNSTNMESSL
Procedure, shortened: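 Disrupted HEK293 cells stably expressing human DP1 (10 µg protein/well) in 10 mM BES, 1 mM EDTA, 10 mM MnCl2, pH 7.0, incubated with [3H]PGD2 and increasing compound concentrations 2 h at 4 °C; glass-filter harvest and scintillation counting of retained radioactivity.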

SMILES | IC50 [1] [nM] | IC50 [2] [nM] | Cmax [3] [ng/mL] | AUC [4] [ng·h/mL] | CLint scaled [5] [mL/min/kg] | IC50 [6] [nM]
CCC(Oc1cccc(CCCn2cc(C(c3ccccc3)c3ccccc3)ccc2=O)c1)C(=O)O (stereo not given) | 502 | 990 | – | – | – | –
O=C(O)COc1cccc(OCCn2cc(C(c3ccccc3)c3ccccc3)ccc2=O)c1 | 99 | 797 | – | – | – | –
O=C(O)COc1cccc(CCCn2nc(C(c3ccccc3)c3ccccc3)ccc2=O)c1 | 18 | 147 | 730 | 2400 | – | –
O=C(O)COc1cccc(CCCN(CCC(c2ccccc2)c2ccccc2)C(=O)c2ccccc2)c1 | 9.7 | 18 | – | – | – | –
COc1ccc(C(=O)N(CCCc2cccc(OCC(=O)O)c2)CCC(c2ccccc2)c2ccccc2)cc1 | 5.5 | 17 | 40 | 270 | 766 | –
CC(C)(Oc1cccc(CCCn2cc(C(c3ccccc3)c3ccccc3)ccc2=O)c1)C(=O)O | – | > 1000 | – | – | – | –
CC(Oc1cccc(CCCn2cc(C(c3ccccc3)c3ccccc3)ccc2=O)c1)C(=O)O (stereo not given) | 17 | 128 | – | – | – | –
O=C(O)CCCOc1cccc(CCCn2nc(C(c3ccccc3)c3ccccc3)ccc2=O)c1 | 13 | 52 | 2860 | 4850 | – | 5200
O=C(O)CCCOc1cccc(CCCn2cc(C(c3ccccc3)c3ccccc3)ccc2=O)c1 | 11 | 99 | 500 | 1020 | – | –

Results, then the compound that gave them:

IC50 [1] [nM] | IC50 [2] [nM] | Cmax [3] [ng/mL] | AUC [4] [ng·h/mL] | CLint scaled [5] [mL/min/kg] | IC50 [6] [nM] | SMILES
6.2 | 772 | – | – | – | – | Cc1ccc(C(c2ccc(C)cc2)c2ccc(=O)n(CCCc3cccc(OCC(=O)O)c3)c2)cc1
5.8 | 211 | – | – | – | – | COc1ccc(C(c2ccc(OC)cc2)c2ccc(=O)n(CCCc3cccc(OCC(=O)O)c3)c2)cc1
11 | 359 | – | – | – | – | O=C(O)COc1cccc(CCCn2cc(C(c3ccc(F)cc3)c3ccc(F)cc3)ccc2=O)c1
– | 256 | 840 | 5950 | 120 | > 1000 | O=C(O)COc1cccc(CCCn2cc(C(c3ccccc3)c3ccccc3)ccc2=O)c1
9.2 | > 1000 | – | – | – | – | O=C(O)COc1cccc(CCCn2cc(C(c3ccc(Cl)cc3)c3ccc(Cl)cc3)ccc2=O)c1
